# Hits are enriched below; roughly 2.3% of the tested compounds scored in any of these assays.
# TRPC4 potent = positive allosteric modulators of TRPC4, primary screen, cell-based, mouse TRPC4beta, HEK293 mu-opioid, Fluo-4 calcium | Short transient receptor potential channel 4 (Mus musculus), Q9QUQ5 | DAMGO EC20, Fluo-4 Ca2+ flux; active compounds read high | B-score at 10 µM | 0.42% of 310,000 active | AID 2227, 2009;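 active means B-score of calcium response area above 5 SD of library B-scores, with initial fluorescence ratio within 5 SD of library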;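 further: B-score of integrated fluorescence ratio over time as area under calcium response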
# Target sequence (Q9QUQ5 whole entry, looked up): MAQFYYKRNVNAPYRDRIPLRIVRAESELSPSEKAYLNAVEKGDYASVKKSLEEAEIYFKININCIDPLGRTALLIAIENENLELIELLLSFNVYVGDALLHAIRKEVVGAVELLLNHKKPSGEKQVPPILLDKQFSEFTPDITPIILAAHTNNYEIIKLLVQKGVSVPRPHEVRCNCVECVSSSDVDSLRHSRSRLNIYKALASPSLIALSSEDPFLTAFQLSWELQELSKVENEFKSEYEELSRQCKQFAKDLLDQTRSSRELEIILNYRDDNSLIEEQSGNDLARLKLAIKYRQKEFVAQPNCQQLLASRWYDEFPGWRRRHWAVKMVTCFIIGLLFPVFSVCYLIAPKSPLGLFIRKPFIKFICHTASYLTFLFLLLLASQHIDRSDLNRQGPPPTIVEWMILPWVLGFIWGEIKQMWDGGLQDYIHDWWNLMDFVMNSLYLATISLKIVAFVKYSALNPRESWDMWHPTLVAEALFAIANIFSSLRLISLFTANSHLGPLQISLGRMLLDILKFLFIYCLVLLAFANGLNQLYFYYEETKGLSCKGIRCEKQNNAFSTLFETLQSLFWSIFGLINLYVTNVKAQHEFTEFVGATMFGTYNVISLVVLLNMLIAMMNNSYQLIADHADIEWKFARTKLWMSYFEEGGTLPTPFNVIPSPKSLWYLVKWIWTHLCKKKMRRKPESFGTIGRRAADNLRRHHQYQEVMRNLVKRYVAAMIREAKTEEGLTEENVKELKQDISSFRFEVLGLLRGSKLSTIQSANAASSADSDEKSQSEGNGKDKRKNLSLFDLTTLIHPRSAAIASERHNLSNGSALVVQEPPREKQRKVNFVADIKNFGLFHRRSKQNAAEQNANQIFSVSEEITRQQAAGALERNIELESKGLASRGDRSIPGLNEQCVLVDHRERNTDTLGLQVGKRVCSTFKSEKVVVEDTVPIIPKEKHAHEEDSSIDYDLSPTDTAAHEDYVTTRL
# TRPC4 act = activators of mouse TRPC4 channel, primary screen, Fluo4 calcium, HEK293 TRPC4beta/mu-opioid cells | Fluo4 calcium fluorescence; active compounds read high | Short transient receptor potential channel 4 (Mus musculus), Q9QUQ5 | AID 2237, 2010 | 0.49% of 310,000 active | B-score at 10 µM;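 active means B-score above 5 SD of library B-scores, and initial fluorescence ratio not above library mean plus 5 SD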;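 further: positive B-score marks a calcium rise read as TRPC4 activation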
#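 System: HEK293 cells stably co-expressing mouse TRPC4beta and mu-opioid receptor; Schedule: Fluo4 dye loading 45 min at room temperature, 110 s recording; Detection: Fluo4 fluorescence, kinetic; Evaluation: B-scored integrated calcium fluorescence ratio; Controls: buffer (low) and maximal DAMGO (high).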
# TRPC6 act = mouse TRPC6 channel activators, primary screen, cell-based, HEK293, membrane potential dye; Short transient receptor potential channel 6 (Mus musculus), Q61143; HEK293-TRPC6 membrane potential dye fluorescence; active compounds read high; B-score at 10 µM; 0.13% of 310,000 active; AID 2550, 2010;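 active means B-score of the integrated fluorescence ratio above library mean plus 3 SD, and starting fluorescence ratio within library mean plus 5 SD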;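 further: higher score means more depolarization so channel activation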
# TRPC6 inhibitor = mouse TRPC6 channel inhibitors, primary screen, cell-based, HEK293, membrane potential dye | 1.1% of 310,000 active | Short transient receptor potential channel 6 (Mus musculus), Q61143 | B-score at 10 µM | ACh-evoked depolarization; active compounds read low;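 active means B-score under library mean minus 3 SD, initial fluorescence not abnormally high, positive integrated signal ratio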;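 further: B-score derived from integrated fluorescence ratio over the kinetic read; more negative B-score means stronger inhibition of depolarization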
# TRPC4 inh = inhibitors of mouse TRPC4 channel, primary screen, Fluo4 calcium, HEK293 TRPC4beta/mu-opioid cells; Short transient receptor potential channel 4 (Mus musculus), Q9QUQ5; DAMGO-evoked Fluo4 calcium flux; active compounds read low; B-score at 10 µM; 0.39% of 300,000 active; AID 2247, 2010;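 active means B-score over 3 SD under the library average, no early fluorescence shift, positive overall ratio signal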
#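 Signal: kinetic Fluo4 fluorescence imaging of calcium influx. Material: stable TRPC4beta/mu-opioid receptor HEK293 cells. Probe or stimulus: DAMGO in two steps, submaximal then maximal.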
# TRPC4 spec 2 = second selectivity test of TRPC6 inhibitors: effect on mouse TRPC4 | inhibition, % at 10 µM | shares compounds with TRPC6 inhibitor | HEK293 TRPC4/MOR, membrane potential dye fluorescence; channel activated by saturating DAMGO dose | 42% of 920 active;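 active means compounds whose fluorescence signal differed from control wells by over 3 SD, either direction, in both duplicate plates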
# TRPC4 spec = mouse TRPC4 modulation by TRPC6 hits, confirmation, selectivity assay for TRPC6 inhibitor project, cell-based, HEK293 TRPC4/mu-opioid, membrane potential dye | shares compounds with TRPC6 inhibitor | membrane potential fluorescence | activity change, negative = inhibition, % at 10 µM | 61% of 920 active | AID 2777, 2010;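 active means rise or fall in signal beyond 3 SD of buffer-only wells in both replicate plates, either sign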;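 further: integrated kinetic ratio of fluorescence range over baseline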
# HEK293 MPD ctr 2-1 = nonspecific membrane potential effects, parental HEK293, confirmation, counter-screen for TRPC6 inhibitor project, cell-based, second counter screen | signal change vs control, % at 10 µM | AID 2779, 2010 | shares compounds with TRPC6 inhibitor | parental HEK293 membrane potential dye fluorescence; maximal acetylcholine challenge after compound addition | 31% of 920 active;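 active means membrane potential signal moving either way by over 3 SD of the maximum-effect control, in both duplicate plates, meaning non-specific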
# HEK293 MPD ctr-1 = membrane potential modulation in parental HEK293, confirmation, counter-screen for TRPC6 inhibitor project, cell-based; parental HEK293 membrane potential dye fluorescence; AID 2780, 2010; 60% of 920 active; shares compounds with TRPC6 inhibitor; membrane potential signal change, % at 10 µM;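 active means membrane potential signal shifting up or down by more than 3 SD of buffer-only wells, on both duplicate plates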
# HEK293 MPD ctr-2 = parental HEK293 membrane potential modulation, confirmation, counter-screen for TRPC6 modulator project, cell-based; shares compounds with TRPC6 inhibitor; membrane potential dye fluorescence; membrane potential signal change, % at 10 µM; 51% of 2,400 active;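 active means membrane potential signal moves up or down beyond 5 SD from buffer-only wells, on both duplicate plates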
# HEK293 MPD ctr 2-2 = second counter-screen for TRPC6 modulators: effect in parental HEK293 cells; 14% of 2,400 active; shares compounds with TRPC6 inhibitor; AID 488926; inhibition, % at 10 µM; membrane potential dye fluorescence; after compound, maximal acetylcholine stimulation;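 active means membrane potential signal drops by more than 5 SD from the mean control signal, in both duplicate plates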;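 further: plate controls were acetylcholine ECmax control wells for no effect and buffer only wells for full effect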
# TRPC4 ctr mod = TRPC4 modulation by TRPC6 hit compounds, confirmation, selectivity assay for TRPC6 modulator project, cell-based, HEK293 TRPC4/mu-opioid, membrane potential dye, mouse. shares compounds with TRPC6 inhibitor. 69% of 2,400 active. membrane potential fluorescence. AID 488927, 2010. percent change from control (negative = decrease, positive = increase), % at 10 µM;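 active means membrane potential signal moved up or down beyond 5 SD of buffer control wells, in both duplicate plates, actives on both sides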;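 further: plate controls were assay buffer wells for no effect and DAMGO maximal-effect wells for full effect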
# TRPC4 ctr inh 2 = mouse TRPC4 off-target activity of TRPC6 modulators, second screen; shares compounds with TRPC6 inhibitor; HEK293 TRPC4/mu-opioid, membrane potential dye fluorescence; stimulated with maximal-effect DAMGO; inhibition, % at 10 µM; 55% of 2,400 active; AID 488928;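 active means drop in membrane potential signal beyond 5 SD of the control wells in both duplicate plates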;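 further: TRPC4 counter screen for TRPC6 hits run under conditions tuned for TRPC6 not TRPC4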
# TRPC6 block conf = mouse TRPC6 channel inhibitors, confirmation, HEK293 cells, membrane potential dye, duplicate; shares compounds with TRPC6 inhibitor; ACh-evoked depolarization; inhibition, % at 10 µM; 43% of 3,300 active; AID 488960, 2010;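 active means fluorescence ratio falls more than 5 SD below the full-stimulation control mean, in both duplicate runs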;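 further: integrated fluorescence ratio of peak minus minimum over baseline after agonist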
# TRPC6 act confirm = mouse TRPC6 channel activators, confirmation, HEK293 cells, membrane potential dye, duplicate. shares compounds with TRPC6 inhibitor. HEK293-TRPC6 membrane potential dye fluorescence, FDSS. activation, % at 10 µM. 11% of 2,800 active;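 active means ratio signal rise beyond 5 SD above unstimulated control wells' mean, seen in both duplicate runs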;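 further: plate controls were buffer EC0 wells for no effect and acetylcholine ECmax response for full effect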
# * hit, by the source's call; i = inactive; nt = not tested or not shown; + = active, no number.
SMILES,TRPC4 potent,TRPC4 act,TRPC6 act,TRPC6 inhibitor,TRPC4 inh,HEK293 MPD ctr-2,HEK293 MPD ctr 2-2,TRPC4 ctr mod,TRPC4 ctr inh 2,TRPC6 block conf,TRPC6 act confirm,others
COc1ccc(NC(=O)c2cc(-c3ccc4c(c3)OCO4)on2)cc1,i,i,i,i,i,nt,nt,nt,nt,nt,nt,
Cc1cccn2c(=O)c3cc(C(=O)NC(C)C)c(=N)n(Cc4ccncc4)c3nc12,i,i,i,-7.6*,i,nt,nt,nt,nt,76%*,i,TRPC4 spec 2=72%*;TRPC4 spec=-19%*;HEK293 MPD ctr 2-1=-16%*;HEK293 MPD ctr-1=-304%*
CN1CCN(C(=O)c2ccc(COc3cc(Cl)ccc3Cl)o2)CC1,i,i,i,-5.7*,i,127%*,i,22%*,i,i,nt,
CC(=O)NCCn1c(SCc2ccccc2F)nc2ccccc2c1=O,i,i,i,i,i,nt,nt,nt,nt,nt,nt,
Cc1ccc(C)c(N2CCN(C(=O)c3ccc(NS(=O)(=O)c4c(C)noc4C)cc3)CC2)c1,i,i,i,-6.5*,i,i,i,-15%*,50%*,74%*,i,
Cc1[nH]n(-c2ccccc2)c(=O)c1N=Nc1c(O)cc(S(=O)(=O)N(C)C)c2ccccc12,i,i,i,-8.9*,i,-135%*,80%*,-34%*,86%*,81%*,i,
Cc1ccccc1C1=NC(C(F)(F)F)(C(F)(F)F)c2c(n(C)c(=O)n(C)c2=O)N1,i,i,i,i,i,nt,nt,nt,nt,nt,nt,
CCN1CCC(=NNC(=O)CC23CC4CC(CC(C4)C2)C3)CC1,i,i,i,i,i,nt,nt,nt,nt,nt,nt,
Cc1ccc2nc(N(CCCN(C)C)C(=O)c3ccco3)sc2c1,i,i,i,-7.1*,i,nt,nt,nt,nt,78%*,i,TRPC4 spec 2=34%*;TRPC4 spec=-20%*;HEK293 MPD ctr 2-1=i;HEK293 MPD ctr-1=-146%*
N#Cc1ccc(N2CCN(c3ccc(F)cc3)CC2)cc1,i,i,i,i,i,nt,nt,nt,nt,nt,nt,
Cn1c(=O)c2c(nc(SCCN3CCCCC3)n2Cc2ccc(Cl)cc2)n(C)c1=O,40*,80*,i,-6.2*,i,-121%*,i,26%*,93%*,i,i,
Cc1ccc2nc(C)c3c(c2c1)SCC3,i,i,i,-5.2*,i,-170%*,i,-36%*,38%*,i,i,
COc1ccc(C)cc1S(=O)(=O)NC1CCCC1,i,i,i,i,i,nt,nt,nt,nt,nt,nt,
COc1ccc(CN(C)C(=O)c2ccc(NC(=O)CC3SC(N4CCCC4)=NC3=O)cc2)c(OC)c1OC (stereo unspecified),i,i,i,i,i,nt,nt,nt,nt,nt,nt,
COc1ccc(CNC(=O)C2CCN(S(=O)(=O)c3ccc(Br)s3)CC2)cc1,i,i,i,i,i,nt,nt,nt,nt,nt,nt,
CCOC(=O)C1(Cc2cccc(OC)c2)CCN(Cc2cccn2-c2nccs2)CC1,i,i,i,-6.5*,i,207%*,i,34%*,86%*,i,nt,
COCCCNC(=O)/C(C#N)=C/c1cc(C)[nH]c1C,i,i,i,i,i,nt,nt,nt,nt,nt,nt,
CC(C)C(O)(C(=O)NNc1ccccc1)C(C)C,i,i,i,i,i,nt,nt,nt,nt,nt,nt,
Cc1cc(C)c(C#N)c(SCCN2CCOCC2)n1,i,i,i,i,i,nt,nt,nt,nt,nt,nt,
CN(C)CCCN(C(=O)c1ccco1)c1nc2ccc(F)cc2s1,i,i,i,-5.6*,i,-150%*,78%*,-39%*,84%*,64%*,i,
CCOC(=O)N1CCN(S(=O)(=O)c2ccc(OCC)c(C)c2)CC1,i,i,12*,-9.9*,i,i,i,18%*,i,74%*,128%*,
CCCCCCN1C=CC=C/C1=C/C=C(C#N)C#N,i,i,26*,i,i,370%*,i,102%*,i,i,118%*,
CCOCCCNC(=S)N1CCCN(c2nc3cc(C)ccc3cc2C#N)CC1,i,i,i,-10*,i,nt,nt,nt,nt,75%*,nt,TRPC4 spec 2=i;TRPC4 spec=i;HEK293 MPD ctr 2-1=i;HEK293 MPD ctr-1=i
CCSc1nc2sc3c(c2c2nnc(SCC(=O)NCc4ccco4)n12)CCCC3,i,i,i,i,i,nt,nt,nt,nt,nt,nt,
